Results taken from ChEMBL document CHEMBL1137220, “2-(2-(dimethylaminomethyl)phenoxy)-5-iodophenylamine: an improved serotonin transporter imaging agent” (J Med Chem, 2004).
“And” between values parts separate entries of the source, which are not always exact repeats. Equal entries are not always repeated.

How the values were obtained:
[1] = Biodistribution in rat liver was determined after 6 hours of intravenous administration of the compound; [125I]- is used as radioactive isotope; type: ADME, organism-based; conditions: in vivo
Outline: (§1)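 Rats under ether anesthesia, three per group, received 10 μCi tracer in 0.2 mL saline into the femoral vein. They were killed by cardiac excision under ether at each time point. Organs were removed, weighed and counted. Percent dose per organ was calculated against a 1%-of-injected-dose standard counted at the same time.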

[2] = Distribution ratio in striatum and cerebellum was determined after 120 min of intravenous administration of the compound; [125I]- is used as radioactive isotope; type: ADME, tissue-based; conditions: rat, 2 h
Outline: (§2)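 Rats, three per group, given 10 μCi tracer in 0.2 mL saline into the femoral vein under ether anesthesia, then killed by cardiac excision at the stated time. Brain regions were dissected, weighed and counted. Percent dose/g was calculated against a 1% diluted aliquot of the injected dose. The ratio is (region − cerebellum)/cerebellum on a % dose/g basis, with cerebellum as background.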

[3] = Distribution ratio in hippocampus and cerebellum was determined after 6 hrs of intravenous administration of the compound; [125I]- is used as radioactive isotope; type: ADME, tissue-based; conditions: rat
Outline: (§3)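 After femoral-vein injection of 10 μCi [¹²⁵I] tracer in 0.2 mL saline under ether anaesthesia (three rats per group), brain regions were dissected, weighed and counted: cortex (frontal plus occipital), hippocampus, hypothalamus and cerebellum. %dose/g was calculated against a diluted injected-dose standard. Ratio = (region − cerebellum)/cerebellum on a %dose/g basis, with cerebellum as the background region.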

[4] = Distribution ratio in striatum and cerebellum was determined after 2 min of intravenous administration of the compound; [125I]- is used as radioactive isotope; type: ADME, tissue-based; conditions: rat; outline: as §2
[5] = Distribution ratio in striatum and cerebellum was determined after 6 hrs of intravenous administration of the compound; [125I]- is used as radioactive isotope; type: ADME, tissue-based; conditions: rat; outline: as §2
[6] = Distribution ratio in hippocampus and cerebellum was determined after 240 min of intravenous administration of the compound; [125I]- is used as radioactive isotope; type: ADME, tissue-based; conditions: rat, 4 h; outline: as §3
[7] = Distribution ratio in hypothalamus and cerebellum was determined after 6 hours of intravenous administration of the compound; [125I]- is used as radioactive isotope; type: ADME, tissue-based; conditions: rat; outline: as §2
[8] = Regional brain distribution in rat striatum was determined after 24 hours of intravenous administration of the compound; [125I]- is used as radioactive isotope; type: ADME, tissue-based; conditions: in vivo
Outline: (§4)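 Rats, three per group, injected with 10 μCi tracer in 0.2 mL saline via the femoral vein under ether anesthesia and killed by cardiac excision at the stated time. Cortex (frontal plus occipital), striatum, hippocampus, cerebellum and hypothalamus were dissected, weighed and gamma-counted. Values are % dose/g, calculated by comparison with counts of a 100-fold diluted aliquot of the injected dose.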

[9] = Regional brain distribution in rat cerebellum was determined after 240 min of intravenous administration of the compound; [125I]- is used as radioactive isotope; type: ADME, tissue-based; conditions: in vivo, 4 h; outline: as §4
[10] = Regional brain distribution in rat hippocampus was determined after 30 min of intravenous administration of the compound; [125I]- is used as radioactive isotope; type: ADME, tissue-based; conditions: in vivo, 0.5 h; outline: as §4
[11] = Distribution ratio in cortex and cerebellum was determined after 11 hrs of intravenous administration of the compound; [125I]- is used as radioactive isotope; type: ADME, tissue-based; conditions: rat; outline: as §3
[12] = Regional brain distribution in rat cerebellum was determined after 2 min of intravenous administration of the compound; [125I]- is used as radioactive isotope; type: ADME, tissue-based; conditions: in vivo; outline: as §4
[13] = Regional brain distribution in rat striatum was determined after 240 min of intravenous administration of the compound; [125I]- is used as radioactive isotope; type: ADME, tissue-based; conditions: in vivo, 4 h; outline: as §4
[14] = Regional brain distribution in rat hypothalamus was determined after 2 min of intravenous administration of the compound; [125I]- is used as radioactive isotope; type: ADME, tissue-based; conditions: in vivo; outline: as §4
[15] = Regional brain distribution in rat hippocampus was determined after 240 min of intravenous administration of the compound; [125I]- is used as radioactive isotope; type: ADME, tissue-based; conditions: in vivo, 4 h; outline: as §4
[16] = Regional brain distribution in rat hippocampus was determined after 6 hours of intravenous administration of the compound; [125I]- is used as radioactive isotope; type: ADME, tissue-based; conditions: in vivo; outline: as §4
[17] = Regional brain distribution in rat hypothalamus was determined after 120 min of intravenous administration of the compound; [125I]- is used as radioactive isotope; type: ADME, tissue-based; conditions: in vivo, 2 h; outline: as §4
[18] = Distribution ratio in cortex and cerebellum was determined after 2 min of intravenous administration of the compound; [125I]- is used as radioactive isotope; type: ADME, tissue-based; conditions: rat; outline: as §3
[19] = Biodistribution in rat skin was determined after 2 min of intravenous administration of the compound; [125I]- is used as radioactive isotope; type: ADME, organism-based, Zone of skin; conditions: in vivo
Outline: (§5)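 Rats, three per group, under ether anaesthesia, received 10 μCi of [¹²⁵I]-labelled tracer in 0.2 mL saline into the femoral vein. They were killed by cardiac excision under ether at each time point. Organs were removed, weighed and counted. Percent dose per organ was calculated against counts of a 1% aliquot of the injected dose (100-fold diluted) counted at the same time.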

[20] = Biodistribution in rat kidney was determined after 2 min of intravenous administration of the compound; [125I]- is used as radioactive isotope; type: ADME, organism-based; conditions: in vivo; outline: as §1
[21] = Biodistribution in rat lung was determined after 120 min of intravenous administration of the compound; [125I]- is used as radioactive isotope; type: ADME, organism-based; conditions: in vivo, 2 h; outline: as §1
[22] = Biodistribution in rat lung was determined after 240 min of intravenous administration of the compound; [125I]- is used as radioactive isotope; type: ADME, organism-based; conditions: in vivo, 4 h; outline: as §1
[23] = Biodistribution in rat skin was determined after 120 min of intravenous administration of the compound; [125I]- is used as radioactive isotope; type: ADME, organism-based, Zone of skin; conditions: in vivo, 2 h; outline: as §5
[24] = Biodistribution in rat spleen was determined after 2 min of intravenous administration of the compound; [125I]- is used as radioactive isotope; type: ADME, organism-based; conditions: in vivo; outline: as §5
[25] = Biodistribution in rat thyroid was determined after 2 min of intravenous administration of the compound; [125I]- is used as radioactive isotope; type: ADME, organism-based, Thyroid gland; conditions: in vivo; outline: as §5
[26] = Biodistribution in rat spleen was determined after 120 min of intravenous administration of the compound; [125I]- is used as radioactive isotope; type: ADME, organism-based; conditions: in vivo, 2 h; outline: as §5
[27] = Biodistribution in rat spleen was determined after 6 hours of intravenous administration of the compound; [125I]- is used as radioactive isotope; type: ADME, organism-based; conditions: in vivo; outline: as §5
[28] = Biodistribution in rat kidney was determined after 60 min of intravenous administration of the compound; [125I]- is used as radioactive isotope; type: ADME, organism-based; conditions: in vivo, 1 h; outline: as §1
[29] = Biodistribution in rat liver was determined after 240 min of intravenous administration of the compound; [125I]- is used as radioactive isotope; type: ADME, organism-based; conditions: in vivo, 4 h; outline: as §1
[30] = Biodistribution in rat blood was determined after 24 hours of intravenous administration of the compound; [125I]- is used as radioactive isotope; type: ADME, organism-based; conditions: in vivo; outline: as §1
[31] = Biodistribution in rat heart was determined after 11 hours of intravenous administration of the compound; [125I]- is used as radioactive isotope; type: ADME, organism-based; conditions: in vivo; outline: as §1
[32] = Biodistribution in rat muscle was determined after 120 min of intravenous administration of the compound; [125I]- is used as radioactive isotope; type: ADME, organism-based, Muscle tissue; conditions: in vivo, 2 h; outline: as §5
[33] = Biodistribution in rat kidney was determined after 11 hours of intravenous administration of the compound; [125I]- is used as radioactive isotope; type: ADME, organism-based; conditions: in vivo; outline: as §1
[34] = Biodistribution in rat kidney was determined after 24 hours of intravenous administration of the compound; [125I]- is used as radioactive isotope; type: ADME, organism-based; conditions: in vivo; outline: as §1

CN(C)Cc1ccccc1Oc1ccc(I)cc1N
Dose [1]: 3.59%
Dose/g [2]: 2.53%
Dose/g [3]: 1.21%
Dose/g [4]: 0.01%
Dose/g [5]: 1.56%
Dose/g [6]: 2.47%
Dose/g [7]: 2.64%
Dose/g [8]: 0.0039%
Dose/g [9]: 0.06%
Dose/g [10]: 1.06%
Dose/g [11]: 0%
Dose/g [12]: 0.79% and 0.64%
Dose/g [13]: 0.24%
Dose/g [14]: 0.96%
Dose/g [15]: 0.2%
Dose/g [16]: 0.059%
Dose/g [17]: 0.92%
Dose/g [18]: 0.56%
Dose [19]: 4.45%
Dose [20]: 4.27%
Dose [21]: 0.88%
Dose [22]: 0.37%
Dose [23]: 12.5%
Dose [24]: 0.44%
Dose [25]: 0.1%
Dose [26]: 0.27%
Dose [27]: 0.11% and 0.05%
Dose [28]: 1.67%
Dose [29]: 3.52%
Dose [30]: 0.7%
Dose [31]: 0.06%
Dose [32]: 9.18%
Dose [33]: 0.4%
Dose [34]: 0.17%
